Legend:
Spirodela polyrhiza [1] = assay: Inhibition of chlorophyll in Spirodela polyrhiza fronds at 10 ug/mL using light intensity of 45 uE/m2/s measured after 7 days; type: functional; details: 168 h
In short: (§1)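 Giant duckweed assay. Compound in DMF dropped onto filter paper, solvent evaporated 15 min, paper placed in flask with 15 mL fresh medium and shaken >10 min. 10 fronds inoculated per flask and grown 7 days at 23-26 °C, 16 h light/8 h dark, ca. 45 µE m^-2 s^-1. DMF plus medium served as control. Chl extracted in 96% ethanol overnight at 4 °C; OD read at 665 and 649 nm; content expressed as percent of control.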

Spirodela polyrhiza [2] = assay: Inhibition of chlorophyll in Spirodela polyrhiza fronds at 1 ug/mL using light intensity of 45 uE/m2/s measured after 7 days; type: functional; details: 168 h; in short: as §1
Digitaria [3] = assay: Herbicidal activity against Digitaria adscendens assessed as inhibition of fresh plant weight at 750 g/ha using preemergence protocol measured after 24 days under green house conditions; details: in Digitaria adscendens, pre-emergence
Digitaria [4] = assay: Herbicidal activity against Digitaria adscendens assessed as inhibition of fresh plant weight at 750 g/ha using postemergence protocol measured after 24 days under green house conditions; details: in Digitaria adscendens, post-emergence
Amaranthus retroflexus [5] = assay: Herbicidal activity against Amaranthus retroflexus assessed as inhibition of fresh plant weight at 750 g/ha using preemergence protocol measured after 24 days under green house conditions; details: pre-emergence
Amaranthus retroflexus [6] = assay: Herbicidal activity against Amaranthus retroflexus assessed as inhibition of fresh plant weight at 750 g/ha using postemergence protocol measured after 24 days under green house conditions; details: post-emergence
[7] = tested on: Brassica rapa subsp. oleifera; assay: Herbicidal activity against Brassica rapa subsp. oleifera assessed as inhibition of fresh plant weight at 750 g/ha using preemergence protocol measured after 24 days under green house conditions; details: pre-emergence
[8] = tested on: Brassica rapa subsp. oleifera; assay: Herbicidal activity against Brassica rapa subsp. oleifera assessed as inhibition of fresh plant weight at 750 g/ha using postemergence protocol measured after 24 days under green house conditions; details: post-emergence
Echinochloa crus-galli [9] = assay: Herbicidal activity against Echinochloa crus-galli (barnyard grass) assessed as inhibition of fresh plant weight at 750 g/ha using preemergence protocol measured after 24 days under green house conditions; details: pre-emergence
Echinochloa crus-galli [10] = assay: Herbicidal activity against Echinochloa crus-galli (barnyard grass) assessed as inhibition of fresh plant weight at 750 g/ha using postemergence protocol measured after 24 days under green house conditions; details: post-emergence

Row | SMILES | inhibition at 10 µg/mL (Spirodela polyrhiza [1]) [%] | inhibition at 1 µg/mL (Spirodela polyrhiza [2]) [%] | inhibition at 750 g/ha (Digitaria [3]) [%] | inhibition at 750 g/ha (Digitaria [4]) [%] | inhibition at 750 g/ha (Amaranthus retroflexus [5]) [%] | inhibition at 750 g/ha (Amaranthus retroflexus [6]) [%] | inhibition at 750 g/ha [7] [%] | inhibition at 750 g/ha [8] [%] | inhibition at 750 g/ha (Echinochloa crus-galli [9]) [%] | inhibition at 750 g/ha (Echinochloa crus-galli [10]) [%]
1 | Cc1cc(-c2cccc(C(F)(F)F)c2)c(NCc2ccccc2F)nn1 | 81 | 77 | 0 | 24 | 8 | 44 | 24 | 49 | 0 | 10
2 | Cc1cc(-c2cccc(C(F)(F)F)c2)c(Nc2cccc(Br)c2)nn1 | 100 | 100 | 0 | 0 | 0 | 30 | 14 | 17 | 0 | 0
3 | COc1ccccc1Nc1nnc(C)cc1-c1cccc(C(F)(F)F)c1 | 82 | 62 | 0 | 0 | 4 | 30 | 9 | 6 | 0 | 11
4 | COc1ccc(Nc2nnc(C)cc2-c2cccc(C(F)(F)F)c2)cc1 | 100 | 100 | 2 | 89 | 55 | 27 | 13 | 44 | 5 | 28
5 | Cc1cc(-c2cccc(C(F)(F)F)c2)c(NCc2ccc(Cl)cc2)nn1 | 85 | 25 | 0 | 18 | 3 | 44 | 7 | 27 | 9 | 15
6 | COc1ccc(CNc2nnc(C)cc2-c2cccc(C(F)(F)F)c2)cc1 | 84 | 51 | 0 | 8 | 2 | 18 | 0 | 14 | 22 | 0
7 | Cc1ccc(CNc2nnc(C)cc2-c2cccc(C(F)(F)F)c2)cc1 | 74 | 34 | 64 | 54 | 31 | 2 | 16 | 20 | 78 | 0
8 | Cc1cc(-c2cccc(C(F)(F)F)c2)c(Nc2ccc(Br)cc2)nn1 | 63 | 59 | 14 | 26 | 54 | 45 | 26 | 36 | 15 | 13
9 | Cc1cc(-c2cccc(C(F)(F)F)c2)c(Nc2ccccc2C)nn1 | 83 | 65 | 11 | 1 | 0 | 38 | 7 | 86 | 0 | 10
10 | Cc1cc(-c2cccc(C(F)(F)F)c2)c(Nc2ccc(OC(F)(F)F)cc2)nn1 | 83 | 65 | 5 | 35 | 35 | 26 | 0 | 50 | 0 | 21
11 | Cc1cc(-c2cccc(C(F)(F)F)c2)c(NC(C)c2ccc(F)cc2)nn1 (stereo not given) | 79 | 47 | 28 | 57 | 1 | 1 | 13 | 0 | 14 | 0
12 | Cc1cc(-c2cccc(C(F)(F)F)c2)c(NC(C)c2ccc(Cl)cc2)nn1 (stereo not given) | 23 | 15 | 11 | 67 | 16 | 17 | 2 | 8 | 13 | 27
13 | Cc1cc(-c2cccc(C(F)(F)F)c2)c(NCc2ccccc2)nn1 | 86 | 83 | 7 | 23 | 4 | 27 | 0 | 30 | 0 | 8
14 | Cc1ccc(Nc2nnc(C)cc2-c2cccc(C(F)(F)F)c2)c(C)c1 | 72 | 69 | 7 | 11 | 0 | 0 | 10 | 22 | 0 | 25
15 | Cc1cc(-c2cccc(C(F)(F)F)c2)c(NCc2ccccc2Cl)nn1 | 90 | 73 | 1 | 29 | 36 | 33 | 0 | 34 | 3 | 26
16 | Cc1cc(-c2cccc(C(F)(F)F)c2)c(Nc2ccccc2Cl)nn1 | 100 | 82 | 0 | 19 | 10 | 41 | 9 | 93 | 2 | 24
17 | Cc1cc(-c2cccc(C(F)(F)F)c2)c(NCCc2ccccc2)nn1 | 100 | 100 | 27 | 11 | 16 | 30 | 0 | 45 | 4 | 13
18 | Cc1cc(-c2cccc(C(F)(F)F)c2)c(Nc2cccc(Cl)c2)nn1 | 100 | 100 | 0 | 5 | 12 | 38 | 3 | 63 | 0 | 7
19 | Cc1cc(-c2cccc(C(F)(F)F)c2)c(NC(C)c2ccccc2)nn1 (stereo not given) | 63 | 31 | 12 | 54 | 10 | 7 | 12 | 0 | 10 | 43
